Source: ChEMBL document CHEMBL3603803, “Design and synthesis of dithiocarbamate linked β-carboline derivatives: DNA topoisomerase II inhibition with DNA binding and apoptosis inducing ability” (Bioorg Med Chem, 2015)
The source made the active and inactive calls. The rule behind the calls is not given here.

Columns and labels:
[1] = tested on: HeLa; assay: Cytotoxicity against human HeLa cells after 48 hrs by MTT assay; format: functional, cell-based
In short: (§1)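 Human cancer cell lines (A549 lung, MCF-7 breast, DU-145 prostate, HeLa cervical) exposed to compounds for 48 h; 50% inhibitory concentration derived, average of three individual experiments; doxorubicin reference agent.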

[2] = tested on: DU-145; assay: Cytotoxicity against human DU145 cells after 48 hrs by MTT assay; format: functional, cell-based; conditions: DU-145, 48 h; in short: as §1
[3] = tested on: A549; assay: Cytotoxicity against human A549 cells after 48 hrs by MTT assay; format: functional, cell-based; conditions: A549, 48 h; in short: as §1
[4] = tested on: MCF7; assay: Cytotoxicity against human MCF7 cells after 48 hrs by MTT assay; format: functional, cell-based; conditions: MCF7, 48 h; in short: as §1
[5] = biological target: DNA topoisomerase II (Homo sapiens) (UniProt P11388+Q02880); assay: Interfacial poisoning activity at DNA-topoisomerase 2 (unknown origin) using catenated kDNA as substrate assessed as linear DNA formation at 1 to 100 uM after 30 mins by agarose gel electrophoresis; format: protein assay
In short: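 Catenated DNA incubated with topo II and compound at 1, 10 and 100 µM; gel products scored for linear DNA (poison type) versus nicked circular/relaxed DNA retained in wells (catalytic inhibitor type); etoposide at 1, 10, 100 µM as control.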

Structure (SMILES) | IC50 [1] | IC50 [2] | IC50 [3] | IC50 [4] | Activity [5]
COc1ccc(-c2nc(CN)cc3c4ccccc4n(C)c23)cc1 | 14.8 µM | 12.8 µM | 20.1 µM | 16.6 µM | –
Cn1c2ccccc2c2cc(CNC(=S)SCc3ccccc3)nc(-c3ccc(C(F)(F)F)cc3)c21 | 4.78 µM | 2.08 µM | 5.12 µM | 4.31 µM | –
COc1cccc2c1C(=O)c1c(O)c3c(c(O)c1C2=O)C[C@@](O)(C(=O)CO)C[C@@H]3O[C@H]1C[C@H](N)[C@H](O)[C@H](C)O1 [DOXORUBICIN] | 2.63 µM | 1.38 µM | 1.58 µM | 0.96 µM | –
C=CCSC(=S)NCc1cc2c3ccccc3n(C)c2c(-c2ccc(F)cc2)n1 | 2.57 µM | 2.88 µM | 6.02 µM | 3.01 µM | –
C=CCSC(=S)NCc1cc2c([nH]c3ccccc32)c(-c2ccc(F)cc2)n1 | 4.46 µM | 3.98 µM | 16.7 µM | 6.6 µM | –
COc1cc([C@@H]2c3cc4c(cc3[C@@H](O[C@@H]3O[C@@H]5CO[C@@H](C)O[C@H]5[C@H](O)[C@H]3O)[C@H]3COC(=O)[C@H]23)OCO4)cc(OC)c1O | – | – | – | – | Active
COc1cc(-c2nc(CNC(=S)SCc3ccccc3)cc3c2[nH]c2ccccc23)cc(OC)c1OC | 14.5 µM | 17.3 µM | 27.5 µM | 25.8 µM | –
NCc1cc2c([nH]c3ccccc32)c(-c2ccc(C(F)(F)F)cc2)n1 | 15.8 µM | 9.12 µM | 15.8 µM | 12 µM | –
CSC(=S)NCc1cc2c([nH]c3ccccc32)c(-c2ccc(C(F)(F)F)cc2)n1 | 12.6 µM | 9.54 µM | 16.9 µM | 15.8 µM | –
C=CCSC(=S)NCc1cc2c([nH]c3ccccc32)c(-c2ccc(OC)cc2)n1 | 59.1 µM | 46.7 µM | 51.4 µM | 38.8 µM | –
Cn1c2ccccc2c2cc(CN)nc(-c3ccc(C(F)(F)F)cc3)c21 | 15.1 µM | 7.76 µM | 19.2 µM | 11.7 µM | –
COc1cc(-c2nc(CNC(=S)SC)cc3c2[nH]c2ccccc23)cc(OC)c1OC | 11.3 µM | 5.62 µM | 8.12 µM | 8.91 µM | –
C=CCSC(=S)NCc1cc2c3ccccc3n(C)c2c(-c2ccc(C(F)(F)F)cc2)n1 | 4.67 µM | 1.99 µM | 4.26 µM | 4.78 µM | –
COc1ccc(-c2nc(CNC(=S)SC)cc3c4ccccc4n(C)c23)cc1 | 2.57 µM | 1.41 µM | 5.12 µM | 1.51 µM | –
C=CCSC(=S)NCc1cc2c3ccccc3n(C)c2c(-c2ccc(OC)cc2)n1 | 8.3 µM | 2.5 µM | 10 µM | 3.2 µM | –
COc1ccc(-c2nc(CNC(=S)SCc3ccccc3)cc3c4ccccc4n(C)c23)cc1 | 13.8 µM | 6.91 µM | 9.12 µM | 3.36 µM | –

Structure (SMILES) | IC50 [1] | IC50 [2] | IC50 [3] | IC50 [4] | Activity [5]
COc1cc(-c2nc(CNC(=S)SC)cc3c4ccccc4n(C)c23)cc(OC)c1OC | 16.9 µM | 6.16 µM | 12.5 µM | 15.2 µM | –
COc1cc(-c2nc(CN)cc3c2[nH]c2ccccc23)cc(OC)c1OC | 21.7 µM | 18.3 µM | 15.1 µM | 18.6 µM | –
C=CCSC(=S)NCc1cc2c([nH]c3ccccc32)c(-c2cc(OC)c(OC)c(OC)c2)n1 | 23.2 µM | 13.8 µM | 12.8 µM | 15.8 µM | –
CSC(=S)NCc1cc2c3ccccc3n(C)c2c(-c2ccc(F)cc2)n1 | 2.39 µM | 1.45 µM | 5.62 µM | 1.86 µM | –
COc1ccc(-c2nc(CNC(=S)SCc3ccccc3)cc3c2[nH]c2ccccc23)cc1 | 24.1 µM | 13.8 µM | 17.7 µM | 10 µM | –
Cn1c2ccccc2c2cc(CNC(=S)SCc3ccccc3)nc(-c3ccc(F)cc3)c21 | 3.16 µM | 4.78 µM | 6.76 µM | 2.75 µM | –
NCc1cc2c([nH]c3ccccc32)c(-c2ccc(F)cc2)n1 | 22.5 µM | 13.8 µM | 21.1 µM | 17.9 µM | –
COc1cc(-c2nc(CNC(=S)SCc3ccccc3)cc3c4ccccc4n(C)c23)cc(OC)c1OC | 12.3 µM | 10.6 µM | 14.1 µM | 13.9 µM | –
COc1ccc(-c2nc(CN)cc3c2[nH]c2ccccc23)cc1 | 18.6 µM | 17.4 µM | 17.8 µM | 18.9 µM | –
Fc1ccc(-c2nc(CNC(=S)SCc3ccccc3)cc3c2[nH]c2ccccc23)cc1 | 3.81 µM | 3.71 µM | 39.8 µM | 7.41 µM | –
COc1cc(-c2nc(CN)cc3c4ccccc4n(C)c23)cc(OC)c1OC | 19.9 µM | 14.8 µM | 18.2 µM | 15.1 µM | –
C=CCSC(=S)NCc1cc2c([nH]c3ccccc32)c(-c2ccc(C(F)(F)F)cc2)n1 | 10.6 µM | 7.76 µM | 18.6 µM | 10.9 µM | –
COc1ccc(-c2nc(CNC(=S)SC)cc3c2[nH]c2ccccc23)cc1 | 7.78 µM | 1.14 µM | 7.94 µM | 8.51 µM | –
C=CCSC(=S)NCc1cc2c3ccccc3n(C)c2c(-c2cc(OC)c(OC)c(OC)c2)n1 | 19.9 µM | 19.4 µM | 18.1 µM | 20.6 µM | –
Cn1c2ccccc2c2cc(CN)nc(-c3ccc(F)cc3)c21 | 20.5 µM | 10 µM | 19.5 µM | 16.6 µM | –
FC(F)(F)c1ccc(-c2nc(CNC(=S)SCc3ccccc3)cc3c2[nH]c2ccccc23)cc1 | 3.98 µM | 5.88 µM | 9.33 µM | 12.3 µM | –
